Reference: ChEMBL document CHEMBL2169742, “Design, synthesis, and biological evaluation of novel transrepression-selective liver X receptor (LXR) ligands with 5,11-dihydro-5-methyl-11-methylene-6H-dibenz[b,e]azepin-6-one skeleton” (J Med Chem, 2012)
Calls of active or inactive are those of the source. The calls are words filed in the database; no cut-off is given here.

Tests used:
[1] = molecular target: T1, Oxysterols receptor LXR-alpha (Homo sapiens) (UniProt Q13133); experiment: Transactivational antagonist activity at human LXRalpha transfected in HEK293 cells coexpressing CMX-Gal4N-NCoR assessed as NCoR recruitment after 16 hrs by reporter gene assay; format: functional, cell-based
T1 sequence (whole entry): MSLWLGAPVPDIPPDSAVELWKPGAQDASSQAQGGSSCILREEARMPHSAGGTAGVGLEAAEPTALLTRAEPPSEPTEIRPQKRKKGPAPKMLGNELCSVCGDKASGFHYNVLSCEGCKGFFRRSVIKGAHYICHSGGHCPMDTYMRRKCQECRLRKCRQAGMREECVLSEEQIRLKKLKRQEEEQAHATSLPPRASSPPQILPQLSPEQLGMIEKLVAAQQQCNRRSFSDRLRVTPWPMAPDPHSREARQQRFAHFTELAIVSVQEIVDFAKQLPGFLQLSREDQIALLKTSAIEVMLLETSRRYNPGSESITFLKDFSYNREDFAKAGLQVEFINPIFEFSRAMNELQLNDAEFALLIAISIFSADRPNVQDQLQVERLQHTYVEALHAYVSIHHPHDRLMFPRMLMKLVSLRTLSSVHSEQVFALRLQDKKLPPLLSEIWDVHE
Method in brief: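 Mammalian two-hybrid in HEK293 cells by calcium phosphate cotransfection: CMX-VP16N-hLXRα, Gal4N-fused SRC1, DRIP205, NCoR or SMRT (15 ng), tk-MH100×4-luc (50 ng) and CMX-β-gal (10 ng). Compound or DMSO added 8 h after transfection for 16 h. Luciferase was normalized to β-galactosidase, in triplicate.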

[2] = molecular target: T2, Retinoic acid receptor RXR-alpha (Homo sapiens) (UniProt P19793); experiment: Agonist activity at human Gal4-fused RXRalpha assessed as luciferase activity at 0.1 to 10 uM by reporter gene assay; format: functional
T2 sequence (whole entry): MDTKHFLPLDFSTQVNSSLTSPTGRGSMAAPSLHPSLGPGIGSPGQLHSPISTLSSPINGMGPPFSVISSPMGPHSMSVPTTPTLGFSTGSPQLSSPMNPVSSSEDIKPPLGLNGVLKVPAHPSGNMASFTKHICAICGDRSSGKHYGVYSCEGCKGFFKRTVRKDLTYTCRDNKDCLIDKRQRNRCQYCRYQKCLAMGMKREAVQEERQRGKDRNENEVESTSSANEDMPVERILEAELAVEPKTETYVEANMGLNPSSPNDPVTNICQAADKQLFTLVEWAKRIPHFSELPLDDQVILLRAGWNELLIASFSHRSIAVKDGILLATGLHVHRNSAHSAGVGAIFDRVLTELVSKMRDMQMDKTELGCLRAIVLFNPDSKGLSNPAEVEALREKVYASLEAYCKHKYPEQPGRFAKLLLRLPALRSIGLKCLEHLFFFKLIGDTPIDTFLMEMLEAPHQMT

[3] = Transrepressional activity at LXR in C57BL/6J mouse peritoneal macrophages assessed as inhibition of LPS-induced IL-6 mRNA expression at 10 uM incubated for 6 hr prior to LPS-challenge measured after 18 hrs by RT-PCR analysis
Method in brief: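 Thioglycollate-elicited peritoneal macrophages (wild-type C57BL/6J or LXRα-null, 8–10 weeks) were plated at 4 × 10⁶/well and pretreated with compound 6 h before LPS 100 ng/mL. Cells were harvested after 18 h. il-6 and il-1β mRNA were measured by real-time quantitative PCR, normalized to GAPDH.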

[4] = molecular target: T2, Retinoic acid receptor RXR-alpha (Homo sapiens); experiment: Antagonist activity at human Gal4-fused RXRalpha assessed as inhibition of SR11215-induced luciferase activity at 0.1 to 10 uM by reporter gene assay; format: functional
[5] = molecular target: T3, Bile acid receptor (Homo sapiens) (UniProt Q96RI1); experiment: Agonist activity at human Gal4-fused FXR assessed as luciferase activity at 0.03 to 10 uM by reporter gene assay; format: functional
T3 sequence (whole entry): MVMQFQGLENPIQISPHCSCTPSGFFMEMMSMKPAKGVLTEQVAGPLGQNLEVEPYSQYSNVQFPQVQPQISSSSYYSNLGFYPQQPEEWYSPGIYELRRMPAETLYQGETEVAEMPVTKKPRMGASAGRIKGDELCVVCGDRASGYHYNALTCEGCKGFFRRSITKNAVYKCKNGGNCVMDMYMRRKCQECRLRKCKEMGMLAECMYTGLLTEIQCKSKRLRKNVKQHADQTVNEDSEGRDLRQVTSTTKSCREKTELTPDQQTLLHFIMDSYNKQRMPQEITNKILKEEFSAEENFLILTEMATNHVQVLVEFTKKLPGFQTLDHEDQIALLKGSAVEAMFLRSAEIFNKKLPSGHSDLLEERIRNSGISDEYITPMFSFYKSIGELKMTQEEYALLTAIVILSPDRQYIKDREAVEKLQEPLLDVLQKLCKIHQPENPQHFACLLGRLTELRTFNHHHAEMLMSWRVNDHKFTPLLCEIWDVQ

[6] = molecular target: T4, Peroxisome proliferator-activated receptor gamma (Homo sapiens) (UniProt P37231); experiment: Antagonist activity at human Gal4-fused PPARgamma assessed as inhibition of ciglitazone-induced luciferase activity at 0.1 to 10 uM by reporter gene assay; format: functional
T4 sequence (whole entry): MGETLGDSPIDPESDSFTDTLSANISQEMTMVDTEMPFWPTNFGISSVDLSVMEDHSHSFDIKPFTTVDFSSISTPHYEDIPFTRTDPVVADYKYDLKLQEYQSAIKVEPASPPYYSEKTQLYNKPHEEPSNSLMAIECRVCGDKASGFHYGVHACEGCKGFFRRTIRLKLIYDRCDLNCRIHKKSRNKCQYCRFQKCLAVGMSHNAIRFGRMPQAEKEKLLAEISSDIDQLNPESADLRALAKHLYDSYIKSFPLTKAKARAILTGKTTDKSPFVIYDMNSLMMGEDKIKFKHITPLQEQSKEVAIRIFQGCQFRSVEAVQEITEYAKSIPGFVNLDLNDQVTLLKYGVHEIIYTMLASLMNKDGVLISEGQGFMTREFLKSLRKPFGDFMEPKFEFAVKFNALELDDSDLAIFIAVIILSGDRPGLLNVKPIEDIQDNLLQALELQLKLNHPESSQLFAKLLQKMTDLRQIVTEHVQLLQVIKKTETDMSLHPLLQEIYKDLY

[7] = molecular target: T4, Peroxisome proliferator-activated receptor gamma (Homo sapiens); experiment: Agonist activity at human Gal4-fused PPARgamma assessed as luciferase activity at 10 uM by reporter gene assay relative to control; format: functional

## C=C1c2ccccc2C(=O)N(C)c2ccc(CC)cc21
[1]
  Activity: Dose-dependent effect
[2]
  Activity: inactive
[3]
  inhibition: Active
[4]
  inhibition: inactive
[5]
  Activity: inactive
[6]
  inhibition: inactive
[7]
  Activity: 20%
